Results reported in PMC8383301 (Molecular Pharmaceutics, 2021).
Entries after “also recorded” stand apart in the source; their conditions may differ. Where two headings read alike, the source gives them in different places.

Legend:
P-gp [1] = details: enriched diet; mice models of AD; cited from earlier work
[2] = Safety of MC111 administration to rats; type: in vivo; details: 6 mg/kg dose
[3] = system: breast cancer resistance protein (BCRP); details: colo-320 and MCF7 cells; cited from earlier work
[4] = system: pregnane X receptor (PXR); experiment: Western blot of PXR expression in whole-brain tissue; type: in vivo, Wistar rats
In short: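 Male Wistar rats (RjHan:WI) got a single i.v. tail-vein dose of 4.5 or 6 mg/kg (n = 6 each) or vehicle (n = 6) under isoflurane, 24 h before scanning. The vehicle was 5% DMSO, 10% PEG 300 and 85% water. Whole-brain tissue was extracted in cold RIPA with protease inhibitors (~10:1 v/w). Semidry transfer to PVDF ran 2 h; blocking was 1 h in 3% BSA/TBST. PXR was normalised to histone H3, and group means to control.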

P-gp [5] = details: SW480 human colon adenocarcinoma cells; cited from earlier work
P-glycoprotein (P-gp) [6] = experiment: Western blot of P-gp expression in whole-brain tissue; type: in vivo, Wistar rats; details: MC111 4.5 or 6 mg/kg, 24 h
[7] = rat, in vivo, 4.5 mg/kg
P-glycoprotein (P-gp) [8] = system: P-glycoprotein (P-gp); set-up: species or system Wistar rats; details: rat, in vivo
P-gp [9] = details: colo-320 cells; cited from earlier work
P-gp [10] = details: long-term exposure (60 days); rat brain microvascular endothelial cells in vitro; cited from earlier work
P-gp [11] = details: caco-2 cells; cited from earlier work
P-gp [12] = details: isolated brain capillaries in vitro; cited from earlier work
P-gp [13] = details: transgenic mouse model of human AD; treatment for 7 days; cited from earlier work

C=C1/C(=C\C=C2/CCC[C@]3(C)[C@@H]([C@H](C)CCCC(C)(C)O)CC[C@@H]23)C[C@@H](O)C[C@@H]1O [1,25-Dihydroxyvitamin D3]
Aβ deposition (P-gp [1]): reduced
P-gp function (P-gp [1]): induced

Oc1ccc(-c2ccc(CN3CCN(C4CCCCC4)CC3)cc2)cc1 [MC111, 4′-((4-cyclohexylpiperazin-1-yl)methyl)-[1,1′-biphenyl]-4-ol]
safety of administration [2]: safely administered
BCRP function and expression [3]: activates
PXR expression levels, treated vs control [4]: did not detect any increase
PXR expression levels ([4]; high-dose group, MC111 6 mg/kg): tendency to lower levels
P-gp expression (P-gp [5]): increases
P-gp expression, treated vs control (P-glycoprotein (P-gp) [6]): did not detect changes; also recorded: no significant differences
Ke vs control group [7]: no significant differences
SUV–TAC of the whole brain, differences among the groups (P-glycoprotein (P-gp) [8]): did not find any significant differences
decrease of whole-brain K1 compared to the low-dose group (P-glycoprotein (P-gp) [8]): 29%
SUV40–60 min of the whole brain (P-glycoprotein (P-gp) [8]; 4.5 mg/kg): 0.45 ± 0.02
decrease of VT and K1 values compared to the control group (P-glycoprotein (P-gp) [8]; 4.5 mg/kg): not statistically significant
decrease of whole-brain K1 compared to controls (P-glycoprotein (P-gp) [8]; 4.5 mg/kg): 7%
decrease of whole-brain VT compared to controls (P-glycoprotein (P-gp) [8]; 4.5 mg/kg): 6%
K1 and VT values compared to the control group (P-glycoprotein (P-gp) [8]; 6 mg/kg): significant reduction
decrease of whole-brain K1 compared to controls (P-glycoprotein (P-gp) [8]; 6 mg/kg): 34%
[3H]verapamil efflux (P-gp function) (P-gp [9]): increase

NC(=O)N1c2ccccc2C=Cc2ccccc21 [carbamazepine]
P-gp expression levels and P-gp function (P-gp [10]): increased

COc1cc2c(c(OC)c1OC)-c1ccc(OC)c(=O)cc1[C@@H](NC(C)=O)CC2 [colchicine]
P-gp expression (P-gp [11]): increased
P-gp function (P-gp [11]): without increasing

CC(C)=CCC[C@]1(C)[C@@H](CC=C(C)C)C[C@@]2(CC=C(C)C)C(=O)[C@]1(C(=O)C(C)C)C(=O)C(CC=C(C)C)=C2O [hyperforin]
P-gp expression and function (P-gp [12]): increase

CCC1(c2ccccc2)C(=O)NC(=O)NC1=O [phenobarbital]
P-gp expression levels and P-gp function (P-gp [10]): increased

O=C1NC(=O)C(c2ccccc2)(c2ccccc2)N1 [phenytoin]
P-gp expression levels and P-gp function (P-gp [10]): increased

CC(=O)[C@H]1[C@H](C#N)C[C@H]2[C@@H]3CC=C4C[C@@H](O)CC[C@]4(C)[C@H]3CC[C@@]21C [pregnenolone-16α-carbonitrile]
P-gp function (P-gp [13]): restored

CO[C@H]1/C=C/O[C@@]2(C)Oc3c(C)c(O)c4c(O)c(c(/C=N/N5CCN(C)CC5)c(O)c4c3C2=O)NC(=O)/C(C)=C\C=C\[C@H](C)[C@H](O)[C@@H](C)[C@@H](O)[C@@H](C)[C@H](OC(C)=O)[C@@H]1C [rifampin]
P-gp expression and function (P-gp [12]): increase

CCCC(CCC)C(=O)O [valproic acid]
P-gp expression levels and P-gp function (P-gp [10]): increased
